Results published in ChEMBL document CHEMBL1240374, “Selection of mutations to detect multidrug-resistant Mycobacterium tuberculosis strains in Shanghai, China” (2010).

What was measured:
Assay type in all cases: functional
[1] = tested on: Mycobacterium tuberculosis; experiment: Antibacterial activity against drug resistant Mycobacterium tuberculosis containing phenotypic ahpC-9 mutation assessed as cumulative microbial sensitivity by phenotypic drug susceptibility testing
How it was run: (§1)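 Phenotypic DST on clinical M. tuberculosis isolates by the egg-based Löwenstein-Jensen proportion method. Species was confirmed by biochemical tests and PCR. Mutations were found by sequencing. Each mutation is reported as a number and as a percentage of the isolates screened.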

[2] = tested on: Mycobacterium tuberculosis; experiment: Antibacterial activity against Mycobacterium tuberculosis containing phenotypic rpoB513,katG315,inhA-15,ahpC-10,ahpC-6 mutation assessed as microbial sensitivity by phenotypic drug susceptibility testing; how it was run: as §1
[3] = tested on: Mycobacterium tuberculosis; experiment: Antibacterial activity against drug resistant Mycobacterium tuberculosis containing phenotypic ahpC-15 mutation assessed as cumulative microbial sensitivity by phenotypic drug susceptibility testing; how it was run: as §1
[4] = tested on: Mycobacterium tuberculosis; experiment: Antibacterial activity against drug resistant Mycobacterium tuberculosis containing phenotypic inhA25 mutation assessed as cumulative microbial sensitivity by phenotypic drug susceptibility testing; how it was run: as §1
[5] = tested on: Mycobacterium tuberculosis; experiment: Antibacterial activity against drug resistant Mycobacterium tuberculosis containing phenotypic katG322 mutation assessed as cumulative microbial sensitivity by phenotypic drug susceptibility testing; how it was run: as §1
[6] = tested on: Mycobacterium tuberculosis; experiment: Antibacterial activity against drug resistant Mycobacterium tuberculosis containing phenotypic ahpC-32 mutation assessed as cumulative microbial sensitivity by phenotypic drug susceptibility testing; how it was run: as §1
[7] = tested on: Mycobacterium tuberculosis; experiment: Antibacterial activity against drug resistant Mycobacterium tuberculosis containing phenotypic katG315 mutation assessed as cumulative microbial sensitivity by phenotypic drug susceptibility testing; how it was run: as §1
[8] = tested on: Mycobacterium tuberculosis; experiment: Antibacterial activity against drug resistant Mycobacterium tuberculosis containing phenotypic ahpC-6 mutation assessed as cumulative microbial sensitivity by phenotypic drug susceptibility testing; how it was run: as §1
[9] = tested on: Mycobacterium tuberculosis; experiment: Antibacterial activity against drug resistant Mycobacterium tuberculosis containing phenotypic ahpC-39 mutation assessed as cumulative microbial sensitivity by phenotypic drug susceptibility testing; how it was run: as §1
[10] = tested on: Mycobacterium tuberculosis; experiment: Antibacterial activity against Mycobacterium tuberculosis containing phenotypic embB306 mutation assessed as microbial sensitivity by phenotypic drug susceptibility testing; how it was run: as §1
[11] = tested on: Mycobacterium tuberculosis; experiment: Antibacterial activity against drug resistant Mycobacterium tuberculosis containing phenotypic ahpC-12 mutation assessed as cumulative microbial sensitivity by phenotypic drug susceptibility testing; how it was run: as §1
[12] = tested on: Mycobacterium tuberculosis; experiment: Antibacterial activity against drug resistant Mycobacterium tuberculosis containing phenotypic katG295 mutation assessed as cumulative microbial sensitivity by phenotypic drug susceptibility testing; how it was run: as §1
[13] = tested on: Mycobacterium tuberculosis; experiment: Antibacterial activity against drug resistant Mycobacterium tuberculosis containing phenotypic ahpC-10 mutation assessed as cumulative microbial sensitivity by phenotypic drug susceptibility testing; how it was run: as §1
[14] = tested on: Mycobacterium tuberculosis; experiment: Antibacterial activity against drug resistant Mycobacterium tuberculosis containing phenotypic inhA-8 mutation assessed as cumulative microbial sensitivity by phenotypic drug susceptibility testing; how it was run: as §1
[15] = tested on: Mycobacterium tuberculosis; experiment: Antibacterial activity against drug resistant Mycobacterium tuberculosis containing phenotypic inhA-15 mutation assessed as cumulative microbial sensitivity by phenotypic drug susceptibility testing; how it was run: as §1
[16] = tested on: Mycobacterium tuberculosis; experiment: Antibacterial activity against drug resistant Mycobacterium tuberculosis containing phenotypic katG299 mutation assessed as cumulative microbial sensitivity by phenotypic drug susceptibility testing; how it was run: as §1
[17] = tested on: Mycobacterium tuberculosis; experiment: Antibacterial activity against drug resistant Mycobacterium tuberculosis containing phenotypic rpoB526 mutation assessed as cumulative microbial sensitivity by phenotypic drug susceptibility testing; how it was run: as §1
[18] = tested on: Mycobacterium tuberculosis; experiment: Antibacterial activity against drug resistant Mycobacterium tuberculosis containing phenotypic rpoB533 mutation assessed as cumulative microbial sensitivity by phenotypic drug susceptibility testing; how it was run: as §1
[19] = tested on: Mycobacterium tuberculosis; experiment: Antibacterial activity against drug resistant Mycobacterium tuberculosis containing phenotypic rpoB531 mutation assessed as cumulative microbial sensitivity by phenotypic drug susceptibility testing; how it was run: as §1
[20] = tested on: Mycobacterium tuberculosis; experiment: Antibacterial activity against Mycobacterium tuberculosis containing phenotypic rpoB531,rpoB526,rpo533 mutation assessed as microbial sensitivity by phenotypic drug susceptibility testing; how it was run: as §1
[21] = tested on: Mycobacterium tuberculosis; experiment: Antibacterial activity against drug resistant Mycobacterium tuberculosis containing phenotypic rpoB515 mutation assessed as cumulative microbial sensitivity by phenotypic drug susceptibility testing; how it was run: as §1
[22] = tested on: Mycobacterium tuberculosis; experiment: Antibacterial activity against drug resistant Mycobacterium tuberculosis containing phenotypic rpoB511 mutation assessed as cumulative microbial sensitivity by phenotypic drug susceptibility testing; how it was run: as §1
[23] = tested on: Mycobacterium tuberculosis; experiment: Antibacterial activity against drug resistant Mycobacterium tuberculosis containing phenotypic rpoB522 mutation assessed as cumulative microbial sensitivity by phenotypic drug susceptibility testing; how it was run: as §1
[24] = tested on: Mycobacterium tuberculosis; experiment: Antibacterial activity against drug resistant Mycobacterium tuberculosis containing phenotypic rpoB534 mutation assessed as cumulative microbial sensitivity by phenotypic drug susceptibility testing; how it was run: as §1
[25] = tested on: Mycobacterium tuberculosis; experiment: Antibacterial activity against drug resistant Mycobacterium tuberculosis containing phenotypic rpoB518 mutation assessed as cumulative microbial sensitivity by phenotypic drug susceptibility testing; how it was run: as §1
[26] = tested on: Mycobacterium tuberculosis; experiment: Antibacterial activity against drug resistant Mycobacterium tuberculosis containing phenotypic rpoB529 mutation assessed as cumulative microbial sensitivity by phenotypic drug susceptibility testing; how it was run: as §1
[27] = tested on: Mycobacterium tuberculosis; experiment: Antibacterial activity against drug resistant Mycobacterium tuberculosis containing phenotypic rpoB516 mutation assessed as cumulative microbial sensitivity by phenotypic drug susceptibility testing; how it was run: as §1
[28] = tested on: Mycobacterium tuberculosis; experiment: Antibacterial activity against drug resistant Mycobacterium tuberculosis containing phenotypic rpoB519 mutation assessed as cumulative microbial sensitivity by phenotypic drug susceptibility testing; how it was run: as §1
[29] = tested on: Mycobacterium tuberculosis; experiment: Antibacterial activity against drug resistant Mycobacterium tuberculosis containing phenotypic rpoB513 mutation assessed as cumulative microbial sensitivity by phenotypic drug susceptibility testing; how it was run: as §1

NNC(=O)c1ccncc1 [ISONIAZID]
Activity [1]: 87.6% | Activity [2]: 85.5% | Activity [3]: 88.4% | Activity [4]: 87.6% | Activity [5]: 89.3% | Activity [6]: 88% | Activity [7]: 72.7% | Activity [8]: 83.1% | Activity [9]: 86.4% | Activity [10]: 89.3% | Activity [11]: 85.5% | Activity [12]: 88.8% | Activity [13]: 80.6% | Activity [14]: 86.4% | Activity [15]: 78.5% | Activity [16]: 88.8%

CO[C@H]1/C=C/O[C@@]2(C)Oc3c(C)c(O)c4c(O)c(c(/C=N/N5CCN(C)CC5)c(O)c4c3C2=O)NC(=O)/C(C)=C\C=C\[C@H](C)[C@H](O)[C@@H](C)[C@@H](O)[C@@H](C)[C@H](OC(C)=O)[C@@H]1C [RIFAMPIN]
Activity [17]: 79.8% | Activity [18]: 90.9% | Activity [10]: 93.8% | Activity [19]: 61.2% | Activity [20]: 93.8% | Activity [21]: 95.9% | Activity [22]: 94.2% | Activity [23]: 95.9% | Activity [24]: 95.9% | Activity [25]: 95.9% | Activity [26]: 95.9% | Activity [27]: 87.2% | Activity [28]: 96.3% | Activity [29]: 93.8%
